Measurements: ChEMBL document CHEMBL2010709, “Pinophilins A and B, inhibitors of mammalian A-, B-, and Y-family DNA polymerases and human cancer cell proliferation” (J Nat Prod, 2012)

Tests used:
[1] = Growth inhibition of HUVEC cells after 72 hrs by WST-1 assay; assay type: cell-based; conditions: human
Method in brief: (§1)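 Normal cells (HDF, HUVEC) were grown in Eagle's MEM with 4.5 g/L glucose, 10% FCS, 5 mM L-glutamine and penicillin/streptomycin, 37 °C, 5% CO2. Cells were seeded at 1 × 10^4 per well, cultured 12 h, then exposed to compound (0.5% DMSO final) for 72 h. Viability was read by WST-1 at 450/630 nm. GI50 given as mean ± SE of five experiments.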

[2] = system: BALL-1; assay: Growth inhibition of human BALL-1 cells after 24 hrs by WST-1 assay; assay type: functional; conditions: BALL-1, 24 h
Method in brief: (§2)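 Cancer cells were grown in McCoy's 5A with 10% FBS and penicillin/streptomycin, 37 °C, 5% CO2. Cells were seeded at 1 × 10^4 per well, cultured 12 h, then given compound (10 mM DMSO stock diluted in medium, 0.5% DMSO) for 24 h. WST-1 was added for 4 h and absorbance read at 450/630 nm. GI50 given as mean ± SE, five independent experiments.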

[3] = system: A549; assay: Growth inhibition of human A549 cells after 24 hrs by WST-1 assay; assay type: functional; conditions: A549, 24 h; method in brief: as §2
[4] = system: HCT-116; assay: Growth inhibition of against human HCT116 cells after 24 hrs by WST-1 assay; assay type: functional; conditions: HCT-116, 24 h; method in brief: as §2
[5] = system: HeLa; assay: Growth inhibition of human HeLa cells after 24 hrs by WST-1 assay; assay type: functional; method in brief: as §2
[6] = Growth inhibition of HDF cells after 72 hrs by WST-1 assay; assay type: cell-based; conditions: human; method in brief: as §1
[7] = system: NUGC-3; assay: Growth inhibition of human NUGC3 cells after 24 hrs by WST-1 assay; assay type: functional; conditions: NUGC-3, 24 h; method in brief: as §2

GI50 [3]: 0.2 µM
GI50 [4]: 0.12 µM
GI50 [5]: 0.18 µM
SMILES: Nc1ccn([C@@H]2O[C@H](CO)[C@@H](O)[C@@H]2O)c(=O)n1 [CYTARABINE]
GI50 at 72 h [1]: 0.23 µM
GI50 [2]: 0.08 µM
GI50 at 72 h [6]: 0.25 µM
GI50 [7]: 0.25 µM
